Measurements: publication PMC9301648 (ACS Omega, 2022)

How the values were obtained:
[1] = cytotoxicity toward MRC5 cells, same conditions without virus infection; format: cell-based; conditions: human
Outline: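 Run in parallel with the antiviral CPE assay under identical conditions without virus infection. MRC5 cells were seeded at 20,000 cells/well and cultured overnight at 37 °C, 5% CO₂. Test compound diluted in assay medium was added; final DMSO 0.5%. Viability was read by CellTiter Glo. Single-point at 25 μM; CC50 by four-parameter log(inhibitor) vs response variable-slope regression.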

[2] = tested on: human coronavirus (HCoV) 229E; experiment: cytopathic effect; format: cell-based; conditions: for inhibition at 25 µM: unidentified human coronavirus, MRC5, read-out: normalized inhibition % (25 μM); for inhibition of HCoV 229E in words: 25 μM, MRC5 cells
Outline: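 MRC5 cells were seeded at 20,000 cells/well and grown overnight at 37 °C, 5% CO₂. Test compound diluted in assay medium was added, then HCoV 229E diluted in assay medium; final DMSO 0.5%. CPE was read by CellTiter Glo. Protection at each concentration was normalized to virus-only control. Screen at 25 μM; EC50 from full dose–response by four-parameter variable-slope nonlinear regression.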

Row | SMILES | cytotoxicity at 3 days, 25 µM [1] [%] | inhibition at 25 µM [2] [%] | CC50 at 3 days [1] [µM] | inhibition of HCoV 229E in words [2]
1 | CC(=O)OC[C@@]1(C)[C@H]2CC[C@@H]3CN(Cc4ccccc4)[C@@H](C4=CCOC4=O)C[C@H]3[C@]2(C)CC[C@H]1OC(C)=O [4a, ((2R,4aS,6aS,7R,8R,10aS,10bR)-8-Acetoxy-3-benzyl-7,10a-dimethyl-2-(2-oxo-2,5-dihydrofuran-3-yl)tetradecahydrobenzo[f]isoquinolin-7-yl)methyl Acetate] | 15.5 | 66.8 | – | –
2 | CC(=O)OC[C@@]1(C)[C@H]2CC[C@@H]3CN(Cc4ccc(Br)cc4)[C@@H](C4=CCOC4=O)C[C@H]3[C@]2(C)CC[C@H]1OC(C)=O [4d, ((2R,4aS,6aS,7R,8R,10aS,10bR)-8-Acetoxy-3-(4-bromobenzyl)-7,10a-dimethyl-2-(2-oxo-2,5-dihydrofuran-3-yl)tetradecahydrobenzo[f]isoquinolin-7-yl)methyl Acetate] | -3 | 110 | – | –
3 | CC(=O)OC[C@@]1(C)[C@H]2CC[C@@H]3CN(Cc4ccc(C(F)(F)F)cc4)[C@@H](C4=CCOC4=O)C[C@H]3[C@]2(C)CC[C@H]1OC(C)=O [4h, ((2R,4aS,6aS,7R,8R,10aS,10bR)-8-Acetoxy-7,10a-dimethyl-2-(2-oxo-2,5-dihydrofuran-3-yl)-3-(4-(trifluoromethyl)benzyl)tetradecahydrobenzo[f]isoquinolin-7-yl)methyl Acetate] | -5.4 | 119 | – | –
4 | CC(=O)OC[C@@]1(C)[C@H]2CC[C@@H]3CN(Cc4ccc(O)cc4)[C@@H](C4=CCOC4=O)C[C@H]3[C@]2(C)CC[C@H]1OC(C)=O [4j, ((2R,4aS,6aS,7R,8R,10aS,10bR)-8-Acetoxy-3-(4-hydroxybenzyl)-7,10a-dimethyl-2-(2-oxo-2,5-dihydrofuran-3-yl)tetradecahydrobenzo[f]isoquinolin-7-yl)methyl Acetate] | -5.2 | 55.6 | – | –
5 | CC(=O)OC[C@@]1(C)[C@H]2CC[C@@H]3CN(Cc4ccccc4F)[C@@H](C4=CCOC4=O)C[C@H]3[C@]2(C)CC[C@H]1OC(C)=O [4l, ((2R,4aS,6aS,7R,8R,10aS,10bR)-8-Acetoxy-3-(2-fluorobenzyl)-7,10a-dimethyl-2-(2-oxo-2,5-dihydrofuran-3-yl)tetradecahydrobenzo[f]isoquinolin-7-yl)methyl Acetate] | -19.5 | 148 | > 100 | –
6 | CC(=O)OC[C@@]1(C)[C@H]2CC[C@@H]3CN(Cc4cccc(Cl)c4)[C@@H](C4=CCOC4=O)C[C@H]3[C@]2(C)CC[C@H]1OC(C)=O [4m, ((2R,4aS,6aS,7R,8R,10aS,10bR)-8-Acetoxy-3-(3-chlorobenzyl)-7,10a-dimethyl-2-(2-oxo-2,5-dihydrofuran-3-yl)tetradecahydrobenzo[f]isoquinolin-7-yl)methyl Acetate] | -13.2 | 130 | > 100 | –
7 | CC(=O)OC[C@@]1(C)[C@H]2CC[C@@H]3CN(Cc4ccc(F)c(Cl)c4)[C@@H](C4=CCOC4=O)C[C@H]3[C@]2(C)CC[C@H]1OC(C)=O [4n, ((2R,4aS,6aS,7R,8R,10aS,10bR)-8-Acetoxy-3-(3-chloro-4-fluorobenzyl)-7,10a-dimethyl-2-(2-oxo-2,5-dihydrofuran-3-yl)tetradecahydrobenzo[f]isoquinolin-7-yl)methyl Acetate] | -4.9 | 102 | – | –
8 | CC(=O)OC[C@@]1(C)[C@H]2CC[C@@H]3CN(Cc4ccco4)[C@@H](C4=CCOC4=O)C[C@H]3[C@]2(C)CC[C@H]1OC(C)=O [4o, ((2R,4aS,6aS,7R,8R,10aS,10bR)-8-Acetoxy-3-(furan-2-ylmethyl)-7,10a-dimethyl-2-(2-oxo-2,5-dihydrofuran-3-yl)tetradecahydrobenzo[f]isoquinolin-7-yl)methyl Acetate] | -4.5 | 58.4 | – | weak inhibition effect
9 | CC(=O)OC[C@@]1(C)[C@H]2CC[C@@H]3CN(Cc4cccs4)[C@@H](C4=CCOC4=O)C[C@H]3[C@]2(C)CC[C@H]1OC(C)=O [4p, ((2R,4aS,6aS,7R,8R,10aS,10bR)-8-Acetoxy-7,10a-dimethyl-2-(2-oxo-2,5-dihydrofuran-3-yl)-3-(thiophen-2-ylmethyl)tetradecahydrobenzo[f]isoquinolin-7-yl)methyl Acetate] | 4.2 | 26.9 | – | weak inhibition effect
10 | CC(=O)OC[C@@]1(C)[C@H]2CC[C@@H]3CN(Cc4cccc5ccccc45)[C@@H](C4=CCOC4=O)C[C@H]3[C@]2(C)CC[C@H]1OC(C)=O [4q, ((2R,4aS,6aS,7R,8R,10aS,10bR)-8-Acetoxy-7,10a-dimethyl-3-(naphthalen-1-ylmethyl)-2-(2-oxo-2,5-dihydrofuran-3-yl)tetradecahydrobenzo[f]isoquinolin-7-yl)methyl Acetate] | -14.7 | 121 | – | –
11 | CCCN1C[C@H]2CC[C@@H]3[C@](C)(COC(C)=O)[C@H](OC(C)=O)CC[C@@]3(C)[C@@H]2C[C@@H]1C1=CCOC1=O [4r, ((2R,4aS,6aS,7R,8R,10aS,10bR)-8-Acetoxy-7,10a-dimethyl-2-(2-oxo-2,5-dihydrofuran-3-yl)-3-propyltetradecahydrobenzo[f]isoquinolin-7-yl)methyl Acetate] | -5.6 | 51.4 | – | –
12 | CC(=O)OC[C@@]1(C)[C@H]2CC[C@@H]3CN(CCC(C)C)[C@@H](C4=CCOC4=O)C[C@H]3[C@]2(C)CC[C@H]1OC(C)=O [4v, ((2R,4aS,6aS,7R,8R,10aS,10bR)-8-Acetoxy-3-isopentyl-7,10a-dimethyl-2-(2-oxo-2,5-dihydrofuran-3-yl)tetradecahydrobenzo[f]isoquinolin-7-yl)methyl Acetate] | 3.2 | 102 | – | –
13 | CC(=O)OC[C@@]1(C)[C@H]2CC[C@@H]3CN(C4CCCC4)[C@@H](C4=CCOC4=O)C[C@H]3[C@]2(C)CC[C@H]1OC(C)=O [4w, ((2R,4aS,6aS,7R,8R,10aS,10bR)-8-Acetoxy-3-cyclopentyl-7,10a-dimethyl-2-(2-oxo-2,5-dihydrofuran-3-yl)tetradecahydrobenzo[f]isoquinolin-7-yl)methyl Acetate] | -4.5 | 11.3 | – | –
14 | CC(=O)OC[C@@]1(C)[C@H]2CC[C@@H]3CN(C4CCCCCC4)[C@@H](C4=CCOC4=O)C[C@H]3[C@]2(C)CC[C@H]1OC(C)=O [4y, ((2R,4aS,6aS,7R,8R,10aS,10bR)-8-Acetoxy-3-cycloheptyl-7,10a-dimethyl-2-(2-oxo-2,5-dihydrofuran-3-yl)tetradecahydrobenzo[f]isoquinolin-7-yl)methyl Acetate] | -18.2 | 135 | > 100 | –
15 | Cc1ccc(CN2C[C@H]3CC[C@@H]4[C@]5(C)COC(C)(C)O[C@@H]5CC[C@@]4(C)[C@@H]3C[C@@H]2C2=CCOC2=O)cc1 [9f, 3-((4aR,4bS,6aS,9R,10aR,10bS,12aR)-2,2,4a,10b-Tetramethyl-8-(4-methylbenzyl)tetradecahydro-4H-[1,3]dioxino[5′,4′:3,4]benzo[1,2-f]isoquinolin-9-yl)furan-2(5H)-one] | -1.6 | 100 | > 100 | good inhibition
16 | CC1(C)OC[C@@]2(C)[C@H]3CC[C@@H]4CN(Cc5ccc(C(C)(C)C)cc5)[C@@H](C5=CCOC5=O)C[C@H]4[C@]3(C)CC[C@H]2O1 [9g, 3-((4aR,4bS,6aS,9R,10aR,10bS,12aR)-8-(4-(tert-Butyl)benzyl)-2,2,4a,10b-tetramethyltetradecahydro-4H-[1,3]dioxino[5′,4′:3,4]benzo[1,2-f]isoquinolin-9-yl)furan-2(5H)-one] | -0.2 | 103 | – | –
17 | CC1(C)OC[C@@]2(C)[C@H]3CC[C@@H]4CN(Cc5ccc([N+](=O)[O-])cc5)[C@@H](C5=CCOC5=O)C[C@H]4[C@]3(C)CC[C@H]2O1 [9h, 3-((4aR,4bS,6aS,9R,10aR,10bS,12aR)-2,2,4a,10b-Tetramethyl-8-(4-nitrobenzyl)tetradecahydro-4H-[1,3]dioxino[5′,4′:3,4]benzo[1,2-f]isoquinolin-9-yl)furan-2(5H)-one] | -4.7 | 102 | – | –
18 | C[C@@]12COCO[C@@H]1CC[C@]1(C)[C@@H]2CC[C@@H]2CN(Cc3cccs3)[C@@H](C3=CCOC3=O)C[C@H]21 [10d, 3-((4aR,4bS,6aS,9R,10aR,10bS,12aR)-4a,10b-Dimethyl-8-(thiophen-2-ylmethyl)tetradecahydro-4H-[1,3]dioxino[5′,4′:3,4]benzo[1,2-f]isoquinolin-9-yl)furan-2(5H)-one] | -13.4 | 58.6 | – | –
19 | C[C@]1(CO)[C@H]2CC[C@@H]3CN(Cc4ccccc4)[C@@H](C4=CCOC4=O)C[C@H]3[C@]2(C)CC[C@H]1O [11a, 3-((2R,4aS,6aS,7R,8R,10aS,10bR)-3-Benzyl-8-hydroxy-7-(hydroxymethyl)-7,10a-dimethyltetradecahydrobenzo[f]isoquinolin-2-yl)furan-2(5H)-one] | -4.8 | 39.7 | – | –
20 | C=C1CC[C@@H]2[C@](C)(CO)[C@H](O)CC[C@@]2(C)[C@@H]1C/C=C1/C(=O)OC[C@H]1O [andrographolide 1, andrographolide, reference compound] | 23.6 | 34.8 | – | –
